The test system of assay [1] is HeLa. As to the kind of experiment: Cytotoxicity against human HeLa cells after 48 hrs by SRB method. Type of assay: functional, cell-based.
The subject of assay [2] is Bacillus cereus. As to the kind of experiment: Antibacterial activity against Bacillus cereus grown in sheep blood agar media assessed as concentration required to inhibit bacterial growth due to absence of hemolysis of erythrocytes after 18 hrs by […] broth dilution method. The class given is functional. The gist of the method:
(§1)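 Colonies from overnight culture on 5% sheep blood agar were suspended in Mueller−Hinton broth to 0.5 McFarland (about 1.5 × 10^8 CFU/mL), then diluted 10-fold. Aqueous stocks (1 g/L) were used at once and doubly diluted 250−0.125 μg/mL in Mueller−Hinton broth with 5% defibrinated sheep blood. Final inoculum was 2 × 10^5−7 × 10^5 CFU/mL. Plates were incubated 18 h at 35 °C. MIC was taken as the lowest concentration with no growth, shown by absence of erythrocyte hemolysis. Triplicate; ampicillin control.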
A general note: In broth dilution the organism is exposed to a series of concentrations in liquid medium.

Assay [3] has as its system Staphylococcus aureus. The experiment in a line: Antibacterial activity against Staphylococcus aureus grown in sheep blood agar media assessed as concentration required to inhibit bacterial growth due to absence of hemolysis of erythrocytes after 18 hrs by […] broth dilution method. Type of assay: functional. The gist of the method: as §1
Assay [4] deals with Bacillus subtilis. The experiment in a line: Antibacterial activity against Bacillus subtilis grown in sheep blood agar media assessed as concentration required to inhibit bacterial growth due to absence of hemolysis of erythrocytes after 18 hrs by […] broth dilution method. Type of assay: functional. The gist of the method:
as §1

In assay [5] the test system is Escherichia coli. The experiment in a line: Antibacterial activity against Escherichia coli grown in sheep blood agar media assessed as concentration required to inhibit bacterial growth due to absence of hemolysis of erythrocytes after 18 hrs by […] broth dilution method. The class given is functional. The gist of the method:
as §1

Assay [6] concerns Pectobacterium carotovorum. As to the kind of experiment: Antibacterial activity against Erwinia carotovora grown in sheep blood agar media assessed as concentration required to inhibit bacterial growth due to absence of hemolysis of erythrocytes after 18 hrs by […] broth dilution method. Type of assay: functional. The gist of the method:
as §1

The subject of assay [7] is HL-60. As to the kind of experiment: Cytotoxicity against human HL60 cells after 48 hrs by SRB method. The class given is functional, cell-based. The following applies: HL-60, 48 h.
A short description of assay [8]: Cytotoxicity against human […] cells after 48 hrs by SRB method. Type of assay: functional, cell-based. (In general: Sulforhodamine B stains cellular protein and so reports cell mass.)

Values after ≈ are worked out from the molar mass of the structure shown.

As a reminder, the IC50 is the midpoint of a concentration-inhibition curve. Low values mean inhibition by little substance, high ones a need for much substance. The MIC is the lowest concentration that inhibits growth of the organism. In the case of `CC(=O)[C@@]12O[C@@H]1[C@@]1(C)C(=CC2=O)[C@H](O)CC[C@@H]1C`, the half-inhibitory concentration (IC50) in assay [1], in assay [7] and in assay [8] was 13 µM each time. Besides, the minimum inhibitory concentration (MIC) in assay [2] was over 250 µg/mL; in assay [3] it was over 250 µg/mL; in assay [4], over 250 µg/mL; in assay [5], 31.2 µg/mL (≈ 125 µM); in assay [6], 62.5 µg/mL (≈ 250 µM).

For `CC1(C)S[C@@H]2[C@H](NC(=O)[C@H](N)c3ccccc3)C(=O)N2[C@H]1C(=O)O` [AMPICILLIN], the minimum inhibitory concentration (MIC) in assay [2] is 25 µg/mL (≈ 71.5 µM); in assay [3], 25 µg/mL (≈ 71.5 µM); in assay [4] it was 12.5 µg/mL (≈ 35.8 µM); in assay [5] it was 100 µg/mL (≈ 286 µM); in assay [6], 100 µg/mL (≈ 286 µM).

In the case of `CC1=C2[C@@H](O)[C@]3(C)[C@@H](C)CC[C@H]4O[C@]43C[C@@]2(O)OC1=O`, the minimum inhibitory concentration (MIC) in assay [2] came to 62.5 µg/mL (≈ 223 µM); in assay [3] it was 125 µg/mL (≈ 446 µM); in assay [4] it was 125 µg/mL (≈ 446 µM); in assay [5], 125 µg/mL (≈ 446 µM); in assay [6], 125 µg/mL (≈ 446 µM).

Take `CC(=O)C1=C[C@@]2(C)C(=CC1=O)[C@H](O)CC[C@@H]2C`: the minimal inhibitory concentration (MIC) is over 250 µg/mL in assay [2]; over 250 µg/mL in assay [3]; over 250 µg/mL in assay [4]; 31.2 µg/mL (≈ 133 µM) in assay [5]; over 250 µg/mL in assay [6].

For `C=C(CO)C(=O)O[C@@H]1C2=C(C)C(=O)O[C@@]2(O)C[C@@]23O[C@@H]2CC[C@H](C)[C@@]13C`, the MIC is 7.25 µg/mL (≈ 19.9 µM) in assay [2]; 7.25 µg/mL (≈ 19.9 µM) in assay [3]; 15.5 µg/mL (≈ 42.5 µM) in assay [4]; 7.25 µg/mL (≈ 19.9 µM) in assay [5]; 7.25 µg/mL (≈ 19.9 µM) in assay [6].

On to `CO[C@@]12[C@H](COC(N)=O)C3=C(C(=O)C(C)=C(N)C3=O)N1C[C@@H]1N[C@@H]12` [MITOMYCIN], for which the concentration for half-maximal inhibition (IC50) in assay [1], in assay [7] and in assay [8] was 3 µM throughout.

`C/C=C(/CO)C(=O)O[C@@H]1C2=C(C)C(=O)O[C@@]2(O)C[C@@]23O[C@@H]2CC[C@H](C)[C@@]13C`: the MIC is 15.5 µg/mL (≈ 41 µM) in assay [2]; 7.25 µg/mL (≈ 19.2 µM) in assay [3]; 7.25 µg/mL (≈ 19.2 µM) in assay [4]; 7.25 µg/mL (≈ 19.2 µM) in assay [5]; 7.25 µg/mL (≈ 19.2 µM) in assay [6].

`C/C=C(/CO)C(=O)O[C@@H]1C2=C(C)C(=O)O[C@]2(OC)C[C@@]23O[C@@H]2CC[C@H](C)[C@@]13C`: the IC50 in assay [1], in assay [7] and in assay [8] was 13 µM each time. For the same compound, the minimum inhibitory concentration (MIC) was 62.5 µg/mL (≈ 159 µM) in assay [2]; 125 µg/mL (≈ 319 µM) in assay [3]; 125 µg/mL (≈ 319 µM) in assay [4]; 62.5 µg/mL (≈ 159 µM) in assay [5]; 125 µg/mL (≈ 319 µM) in assay [6].

(Values after ChEMBL document CHEMBL3297687, “Eremophilane-type sesquiterpenoids with diverse skeletons from Ligularia sagitta” (J Nat Prod, 2014).)
